According to ChEMBL document CHEMBL4270657, “Efficient synthesis of new phenanthridine Wnt/β-catenin signaling pathway agonists” (Eur J Med Chem, 2018):
Calls of active or inactive are those of the source. The rule behind the calls is not given here.

Test system: HEK293
Assay: Activation of Wnt/beta-catenin signaling pathway (unknown origin) expressed in HEK293 cells harboring pEGFP-C1/TOP Flash/LacZ in Wnt3a conditioned medium after 6 hrs by luciferase reporter gene assay
Type: cell-based
Settings: Homo sapiens
In short: (§1)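 HEK293T cells in DMEM with 10% heat-inactivated FBS, 37°C, 5% CO2. Cells in 24-well plates were transfected with 250 ng plasmid per well (20 ng TOPFlash, 25 ng EGFP-C1, LacZ filler). 18 h later they were treated in Wnt3a CM or control CM for 6 h. Lysate GFP fluorescence was read first, then luciferase luminescence.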

Structure (SMILES)	CD
CCN1Cc2cc(OCc3cc(C)n(C)n3)ccc2-c2cccc(C)c21	3 µM
CCN1Cc2cc(OCc3cccnc3)ccc2-c2cccc(C)c21	1.5 µM
CCN1Cc2cc(OCc3cc(C)nn3C)ccc2-c2cccc(C)c21	0.5 µM
CCN1Cc2cc(OCc3cccnc3)c(OCc3cccnc3)cc2-c2cccc(C)c21	5 µM
CCN1Cc2cc(OCc3cc(C)nn3C)c(OCc3cc(C)nn3C)cc2-c2cccc(C)c21	0.15 µM
CCN1Cc2cc(OC)c(OC)cc2-c2cccc(C)c21	5 µM

Test system: HEK293
Assay: Activation of Wnt/beta-catenin signaling pathway (unknown origin) expressed in HEK293 cells harboring pEGFP-C1/TOP Flash/LacZ in Wnt3a conditioned medium assessed as increase in DKK1 gene expression at 0.5 to 5 uM after 6 hrs by luciferase reporter gene assay
Type: cell-based
Settings: Homo sapiens
In short: (§2)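 HEK293T cells were treated with compound plus control or Wnt3a CM for 6 h. Total RNA was extracted with TRIzol and reverse-transcribed with oligo(dT) priming. Transcripts were quantified by PCR with target primers (DKK1 given) and GAPDH primers as reference.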

Structure (SMILES)	Activity
CCN1Cc2cc(OCc3cc(C)n(C)n3)ccc2-c2cccc(C)c21	Active
CCN1Cc2cc(OCc3cc(C)nn3C)c(OCc3cc(C)nn3C)cc2-c2cccc(C)c21	Active

Target: Axin-1 (Mus musculus) (UniProt O35625)
Assay: Inhibition of HLY179 binding to mouse His6-tagged AXIN DAX domain expressed in Escherichia coli at 80 uM after 1 to 2 hrs by Western blot analysis
Settings: not given

Chain of Axin-1 (Mus musculus) (O35625 whole entry, the tested form may be a part): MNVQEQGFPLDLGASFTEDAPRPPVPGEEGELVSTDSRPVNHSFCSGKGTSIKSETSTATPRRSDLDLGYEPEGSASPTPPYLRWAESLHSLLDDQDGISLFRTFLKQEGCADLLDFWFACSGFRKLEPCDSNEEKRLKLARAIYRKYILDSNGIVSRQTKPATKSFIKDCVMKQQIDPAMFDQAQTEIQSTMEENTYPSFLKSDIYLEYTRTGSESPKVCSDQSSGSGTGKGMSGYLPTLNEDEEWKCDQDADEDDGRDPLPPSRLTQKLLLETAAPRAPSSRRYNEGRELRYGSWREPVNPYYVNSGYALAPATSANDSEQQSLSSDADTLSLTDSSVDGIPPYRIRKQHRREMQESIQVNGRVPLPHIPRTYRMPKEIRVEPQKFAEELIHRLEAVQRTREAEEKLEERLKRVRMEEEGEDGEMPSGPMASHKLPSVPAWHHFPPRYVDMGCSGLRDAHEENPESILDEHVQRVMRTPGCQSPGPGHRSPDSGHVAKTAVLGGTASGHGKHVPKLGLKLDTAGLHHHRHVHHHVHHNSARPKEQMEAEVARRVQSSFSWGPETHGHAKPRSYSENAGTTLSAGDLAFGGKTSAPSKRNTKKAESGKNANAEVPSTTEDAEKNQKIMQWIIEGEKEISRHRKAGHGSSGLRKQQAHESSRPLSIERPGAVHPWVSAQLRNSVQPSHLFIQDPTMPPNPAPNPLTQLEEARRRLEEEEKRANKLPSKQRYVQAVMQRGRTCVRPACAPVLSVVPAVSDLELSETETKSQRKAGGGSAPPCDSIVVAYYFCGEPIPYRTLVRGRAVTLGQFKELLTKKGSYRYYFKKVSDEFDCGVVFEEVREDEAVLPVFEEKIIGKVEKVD

Structure (SMILES)	inhibition
COc1ccc2c(c1)CN(C)c1c(C)cccc1-2	Active
CCN1Cc2cc(OC)ccc2-c2cccc(C)c21	Active

Now from value to compound:

inhibition	Structure (SMILES)
Active	CCN1Cc2cc(OCc3cc(C)n(C)n3)ccc2-c2cccc(C)c21
Active	CCN1Cc2cc(OCc3cc(C)nn3C)ccc2-c2cccc(C)c21
Active	CCN1Cc2cc(OCc3cccnc3)c(OCc3cccnc3)cc2-c2cccc(C)c21
Active	CCN1Cc2cc(OCc3cc(C)nn3C)c(OCc3cc(C)nn3C)cc2-c2cccc(C)c21

Test system: HEK293
Assay: Activation of Wnt/beta-catenin signaling pathway (unknown origin) expressed in HEK293 cells harboring pEGFP-C1/TOP Flash/LacZ in Wnt3a conditioned medium assessed as increase in AXIN2 gene expression at 0.5 to 5 uM after 6 hrs by luciferase reporter gene assay
Type: cell-based
Settings: Homo sapiens
In short: as §2

Structure (SMILES)	Activity
CCN1Cc2cc(OCc3cc(C)n(C)n3)ccc2-c2cccc(C)c21	Active
CCN1Cc2cc(OCc3cc(C)nn3C)c(OCc3cc(C)nn3C)cc2-c2cccc(C)c21	Active

Test system: HEK293
Assay: Activation of Wnt/beta-catenin signaling pathway (unknown origin) expressed in HEK293 cells harboring pEGFP-C1/TOP Flash/LacZ at 5 to 20 uM in Wnt3a conditioned medium after 6 hrs by luciferase reporter gene assay
Type: cell-based
Settings: Homo sapiens
In short: as §1

Structure (SMILES)	Activity
Cc1cc(COc2ccccc2)n(C)n1	Active
c1ccc(OCc2cccnc2)cc1	Active
CCN1Cc2cc(OC)ccc2-c2cccc(C)c21	Active
Cc1cc(COc2ccccc2)nn1C	Active
CCN1Cc2cc(OC)c(OC)cc2-c2cccc(C)c21	Active
